High-throughput results as filed in PubChem BioAssay.
Most compounds without a hit are left out; they make up all but 1.9% or so of the library.
EBI2 antag = EBI2 receptor antagonists, beta-arrestin recruitment, primary screen, cell-based, luminescence, 7a,25-OHC stimulation, uHTS. G-protein coupled receptor 183 (Homo sapiens), P32249. 7a,25-OHC stimulated. inhibition, % at 5 µM. 360,000 compounds, 0.81% hits. AID 651636, 2012; in the data active = inhibition above about 38%;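 also: enzyme fragment complementation signal reports receptor beta-arrestin coupling in cells; 0% = agonist plus DMSO wells and 100% = wells without agonist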
TAG inh = inhibitors of triacylglycerol accumulation, primary screen, cell-based, uHTS, fluorescence, H9c2 | H9c2 cells, Nile Red lipid (TAG) fluorescence; cells loaded with 200 µM oleic acid | inhibition, % at 12.5 µM | 230,000 compounds, 0.66% hits | AID 651582, 2012;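 active = pattern-corrected inhibition of lipid staining of at least 50% with the nuclear-stain viability signal not falling by more than 50%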;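 also: 0% = DMSO wells and 100% = triacsin C control wells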
APJ agonist = agonists of human apelin receptor APJ, primary screen, CHO-K1 cells, PathHunter beta-arrestin, luminescence; P35414; 0% DMSO wells, 100% apelin; activation, % at 20 µM; 330,000 compounds, 0.11% hits;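 active = activation more than six SD over the plate average, tested at 20 µM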;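 also: 0% = DMSO alone and 100% = apelin-13 at 10 nM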
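system = engineered CHO-K1 APJ arrestin reporter cells | input = 1000 cells per well | timing = overnight seeding, 90 min compound at 25 °C, 1 h detection | measured by = enzyme-fragment complementation luminescence | read-out = beta-arrestin recruitment to APJ as agonist activity, luminescent signal | control set = negative DMSO alone, positive Apelin-13 at 10 nM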
APJ antag = antagonists of human apelin receptor APJ, primary screen, CHO-K1 cells, beta-arrestin complementation, luminescence. P35414. inhibition, % at 20 µM. 330,000 compounds, 0.32% hits;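 active = inhibition above about 40% at 20 µM, limit read from the data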;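 also: cells challenged with 10 nM apelin-13 agonist together with compound; plate controls were apelin-13 plus DMSO wells for no effect and DMSO wells lacking apelin-13 for full effect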
CCR6 antag = CCR6 receptor antagonists, primary screen, cell-based, CHO-K1, luminescence, beta-arrestin, uHTS; C-C chemokine receptor type 6 (Homo sapiens), P51684; CHO-K1 CCR6 PathHunter beta-arrestin, CCL20-stimulated; inhibition, % at 20 µM; 340,000 compounds, 0.49% hits;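 active = compounds whose inhibition of the agonist-driven luminescence signal at 20 µM reaches about 50%, limit read from the data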;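 also: cells stimulated with CCL20 at 14 nM final; plate controls were DMSO with CCL20 for no effect and DMSO without agonist for full effect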
CXCR6 block = CXCR6 receptor inhibitors, primary screen, cell-based, beta-arrestin, luminescence, CHO-K1 PathHunter, 1536-well | inhibition, % at 20 µM | 360,000 compounds, 0.36% hits | AID 602244, 2012; in the data active = inhibition above about 34%, passing the limit was not always enough;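 also: antagonist mode with CXCL16 agonist at 10 nM final; 0% = 10 nM CXCL16 with DMSO and 100% = unstimulated wells without agonist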
Target sequence (O00574 whole entry, looked up): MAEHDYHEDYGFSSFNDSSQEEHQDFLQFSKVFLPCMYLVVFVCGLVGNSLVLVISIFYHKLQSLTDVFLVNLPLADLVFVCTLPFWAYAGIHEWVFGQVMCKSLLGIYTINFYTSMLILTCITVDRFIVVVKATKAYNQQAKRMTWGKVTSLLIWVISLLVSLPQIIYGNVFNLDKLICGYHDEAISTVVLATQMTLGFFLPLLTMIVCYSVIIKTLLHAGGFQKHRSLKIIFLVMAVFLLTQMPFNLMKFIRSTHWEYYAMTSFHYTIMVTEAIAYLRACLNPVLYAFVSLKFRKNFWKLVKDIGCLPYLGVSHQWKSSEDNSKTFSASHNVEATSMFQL
APJ antag conf = APJ antagonists blocking beta-arrestin recruitment, confirmation, cell-based, luminescence, single concentration, uHTS hits | 950 compounds, 66% hits | AID 2766, 2010 | inhibition, % at 20 µM | antagonist mode | shares compounds with APJ antag; in the data active = inhibition above about 50%
Numbers without * were called inactive; . = no result shown.

SMILES | EBI2 antag | TAG inh | APJ agonist | APJ antag | CCR6 antag | CXCR6 block | APJ antag conf
O=C(NNC(=S)Nc1ccccc1)NNC(=S)Nc1ccccc1 | 14 | 8 | -11 | 44* | 56* | 28 | 88*
CCCOc1ccc(C(=O)N/N=C/c2c[nH]c3ccc(Br)cc23)cc1 | 1 | . | -4 | -11 | -18 | -10 | .
COc1cc(/C=C/c2ccc3cccc(OC)c3n2)c(O)c([N+](=O)[O-])c1 | 25 | 3 | -7 | 44* | 54* | 42* | 74*
CC(=O)c1ccc(N=Nc2ccc(N)cc2)cc1 | 9 | 10 | -5 | 46* | 47 | 29 | 49
c1cncc(-c2nc(-c3ccco3)cs2)c1 | 1 | . | -6 | 47* | 28 | 19 | 18
CS(=O)(=O)Nc1ccc(S(=O)(=O)NC2CCCCC2)cc1 | -4 | -9 | -3 | 46* | 4 | -7 | 28
O=C(CCN1C(=O)C2C3CC(C(Br)C3Br)C2C1=O)OCC(=O)c1cccc([N+](=O)[O-])c1 (centres undefined) | 12 | . | -13 | 59* | 55* | 28 | 100*
Cc1ccc2nc(NC(=O)c3ccccc3F)sc2c1 | 10 | 2 | -2 | 4 | 11 | -2 | .
ON1C2CCCCC2N(O)C1c1ccccc1C(F)(F)F (centres undefined) | -1 | . | -8 | 48* | 56* | 19 | 29
COc1ccc(CC(N)c2csc(NC(=O)Nc3ccccc3C(C)(C)C)n2)cc1 (centres undefined) | -1 | 40 | . | . | . | 1 | .
O=C(C1=C(O)C(=O)N(CCN2CCOCC2)C1c1cccs1)c1cc2ccccc2o1 (centres undefined) | 7 | -8 | -7 | 56* | 23 | 11 | 28
O=C(O)c1cc2cc(Cl)ccc2[nH]1 | 1 | -5 | . | . | -10 | 7 | .
O=C(NC1CCCc2c1cnn2-c1ccc(F)cc1F)c1ccccc1N1CCOCC1 (centres undefined) | 2 | 0 | 0 | 6 | 19 | 5 | .
O=C(c1ccco1)N1CCN(C2CN(C3CCCCC3)S(=O)(=O)C2)CC1 (centres undefined) | -13 | . | . | . | . | 9 | .
O=C1OC2C(O)COC23OC(O)CCC13O (centres undefined) | -3 | . | . | . | . | 3 | .
CCS(=O)(=O)c1ccc(N=Nc2ccc(O)c3ncccc23)c(OC)c1 | -1 | 73 | -4 | 20 | 45 | 35 | .
CCCCCCN1CC(=O)N2Cc3[nH]c4ccccc4c3C[C@H]2C1=O | 10 | . | 0 | -2 | -2 | 1 | .
Cc1noc(C)c1CSCC(=O)Nc1ccccc1N1CCCC1 | 2 | -6 | . | . | 15 | -4 | .
[2H]C([2H])(CCOS(N)(=O)=O)c1ccccc1 | -11 | -71 | 0 | -83 | -1 | -3 | .
COc1ccc(C(=O)C2CCN(C(=O)c3ccc(F)cc3)CC2)cc1 | 30 | 1 | 0 | 5 | 2 | -8 | .
COc1cc(/C=C2\C(=O)ON=C2c2ccccc2)cc(Cl)c1O | -9 | 12 | -5 | 46* | 50 | 17 | 66*
C[C@H]1O[C@H](C2CCCC2)CC2=C1C(=O)OC(C)(C)O2 | 2 | . | . | . | . | 2 | .
COc1ccc(C(=O)NC(=S)Nc2nc(-c3ccc(OC)c(Br)c3)cs2)cc1Br | -12 | . | -1 | 43* | 27 | 15 | 30
CC1=NN(c2ccccc2)C(=O)/C1=C/C=C/C=C/N(C)C | 10 | -14 | -8 | 65* | 58* | 49* | 91*
CCOC(=O)N1CCN(c2ccc(S(=O)(=O)N3CCC(C)CC3)cc2[N+](=O)[O-])CC1 | -1 | -5 | -3 | -4 | 1 | -1 | .
SMILES | EBI2 antag | TAG inh | APJ agonist | APJ antag | CCR6 antag | CXCR6 block | APJ antag conf
O=C(/C=C/c1cccc([N+](=O)[O-])c1)NCCSCc1ccc(Cl)cc1 | 22 | . | -3 | 1 | 15 | -9 | .
COc1cc(S(=O)(=O)NC2CC(C)(C)NC(C)(C)C2)c(OC)cc1Cl | -31 | . | -4 | 4 | -4 | 0 | .
Cc1ccc(C(=O)COC(=O)CN2C(=O)C3CC=CCC3C2=O)cc1[N+](=O)[O-] (centres undefined) | -1 | -4 | -22 | 45* | 28 | 3 | 79*
O=C(Nc1cccc([N+](=O)[O-])c1)N1CCCCCC1 | 1 | 3 | 2 | -8 | 9 | 5 | .
COc1cc(/C=C2\C(=O)ON=C2c2ccccc2)cc(Br)c1O | -22 | . | -7 | 43* | 58* | 28 | 95*
CCN1/C(=C/C=C/c2sc3ccccc3[n+]2CC)Sc2ccccc21 | 2 | 5 | 6 | 49* | 38 | 19 | 121*
CC(=O)Nc1ccc2[nH]c(C)cc(=O)c2c1 | -5 | -4 | -5 | -30 | -11 | -17 | .
Cc1ccc2oc(Nc3nc(-c4ccccc4)cc(=O)[nH]3)nc2c1 | . | . | -8 | 54* | 58* | . | 62*
Cc1nn(-c2ccccc2)c(C)c1NC(=O)COc1cc(F)ccc1[N+](=O)[O-] | -3 | 5 | 0 | 5 | 7 | -16 | .
CN1C(=O)/C(=C/c2ccc(O)c([N+](=O)[O-])c2)N(C)C1=S | 3 | 7 | -8 | 46* | 57* | 43* | 85*
CC(C)(C)c1ccc(NC(=O)CNC2CCCc3ccccc32)cc1 (centres undefined) | -15 | -2 | -1 | 3 | 8 | -6 | .
COc1ccc(-c2csc(NC(=S)NC(=O)/C=C/c3ccc(C(C)C)cc3)n2)cc1OC | -3 | -16 | -12 | 41* | 17 | 22 | 44
COc1ccc(CCNC(=O)c2n[nH]c(=O)c3ccccc23)cc1 | 1 | -6 | -2 | 41* | 11 | -4 | 39
CCCCOc1ccc(C(=O)N/C(=C/C=C/c2ccccc2)C(=O)NCCO)cc1 | 1 | . | -2 | 43* | 9 | -4 | -14
Cc1ccc(O)c(-c2cc(C(=O)NCc3ccc4c(c3)OCO4)[nH]n2)c1 | 8 | . | -4 | 45* | 11 | -5 | -3
COC(=O)C1=C(C(=O)OC)[C@@H]2N(C)c3ccc(OC)cc3[C@@]23C[C@@H](C(=O)OC)N(S(=O)(=O)c2ccc(OC)cc2)C3=N1 | -2 | -6 | 2 | -3 | 17 | 2 | .
